The record followed here is the EternaBench riboswitch data.

This data set relates to MS2 coat protein. Description: apparent Kd, MS2 coat protein; higher = weaker binding; RNA-MaP array; FMN 200 µM where present. Summed up: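 Designs were transcribed by stalled E. coli RNA polymerase on Illumina sequencing-chip clusters. They were titrated with SNAP-549-labelled MS2 coat protein from 0.7 or 1.5 nM, doubling to 3 µM, in 100 mM Tris-HCl pH 7.5, 80 mM KCl, 4 mM MgCl2, BSA, DTT, yeast tRNA and Tween-20, without and then with constant ligand. The apparent Kd is the median of filtered per-cluster fits after normalisation of green signal to red-channel RNA signal and control-cluster median Fmax.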

Where [1] appears, read: designed as: OFF switch for flavin mononucleotide, no ligand.
[2] abbreviates: ligand present: flavin mononucleotide, designed as: OFF switch for flavin mononucleotide.
Setting [3] is: designed as: ON switch for flavin mononucleotide, no ligand.
Setting [4] is: ligand present: flavin mononucleotide, designed as: ON switch for flavin mononucleotide.

One may read the apparent Kd as a dissociation constant that holds for the conditions of the assay. For “UAUAUAUAGUAAGGAUAUGUAAUUAUUUUAUACACAGAAGGUACUGACAUGAGGAUCACCCAUGUUUUAGUGUGGGCAUGUAGA”, the “apparent Kd” value is, setting by setting: under setting [1], 55.3 nM; under setting [2], 86.5 nM.

With “AGCAUGUAAGGAUAUGCAACACGACGUUCAAUCGUCGUGCCGCAGAAGGUACAUGAGGAUCACCCAUGUGCUCC”, the “apparent Kd” value came out at 104 nM under setting [1] and 129 nM under setting [2].

Consider “ACGUUAAAAGGAUAUACAUGAGGAUCACCCAUGUUGUUCGAACUGGUAAACCCUCUAUGUAGAAGGUUUGGCAC”, for which the “apparent Kd” value was determined as 23.5 nM under setting [1] and 50.1 nM under setting [2].

Take “AUCAGCUCGUCAGGAUAUACAUCACUGCGUCAGCAGUGUGGUAAGAUCACAUGAGGAUCACCCAUGUAGAAGGGACGAGCUGAU”: the “apparent Kd” value was 13.9 nM under setting [1] and 252 nM under setting [2].

In the case of “UUACUAUUGCAGAAGGCGCAAUAAUAUAUAAAGUGAGGAUAUGCAACAUGAGGAUCACCCAUGUUUCACCCAUAUGAGGAUCAC”, the “apparent Kd” value under setting [1] amounted to 6.93 nM and the “apparent Kd” value under setting [2] amounted to 7.32 nM.

“UGGUGUGAAGGAUAUACAUGAGGAUCACCCAUGUAUGUGGUGUGUGUUGAGGUGGAGGGUAGAAGGUCAGGUGG”: the “apparent Kd” value is 38.2 nM under setting [1] and 39.5 nM under setting [2].

Take “AAACAUGUCCGAGGAUAUCUGGAAACAUUUUCAAGAGAAGGCGGACAUGAGGAUCACCCAUGUCUCUCCUCAUCAACCACAAAU”: the “apparent Kd” value under setting [1] is 8.83 nM and the “apparent Kd” value under setting [2] is 56.2 nM.

As to “UUAUGGAUUACAGGAUAUGUUAGUUUUAAGUGUAUUGGUUAUUACUUAAUUACAGAAGGGUAUUACAUGAGGAUCACCCAUGUA”, the “apparent Kd” value is, setting by setting: under setting [3], 16.4 nM; under setting [4], 11.8 nM.

On to “CAGGUAGACUGAGGAUAUACACUAAACAGCUAGUCUAUCUAGCUGCUCACAUGAGGAUCACCCAUGUAGAAGGCAGUCUGCCUG”, for which the “apparent Kd” value by setting is: under setting [1], 17.2 nM; under setting [2], 39.3 nM.

Turning to “GGAGCACGCACAGGAUAUCCGGCGACGCUCGUCGGAGAAGGGUGACAUGAGGAUCACCCAUGUACGUGCAACUCAGUUUGAGAG”, the “apparent Kd” value worked out at 43.6 nM under setting [3] and 36.1 nM under setting [4].

“UCAUCAGCGGGCGGAUCGGUUGGACAUGAGGAUCACCCAUGUAGAAGGACCGGUGGAUUCCGGCGGUAGGAUAUACAUUUGGUG”: the “apparent Kd” value worked out at 12.9 nM under setting [1] and 27.4 nM under setting [2].

With “ACUAUACGAGGAUAUACUGUCGGGCCUCGGACAUAAAUAAGACAUGAGGAUCACCCAUGUAGAAGGCGUUUACU”, the “apparent Kd” value under setting [1] is 25.6 nM and the “apparent Kd” value under setting [2] worked out at 46 nM.

Turning to “GCGUAUAUAUGUUUUAUUUAACAGUCAGAAGGUGAUAAUACGACAUGAGGAUCACCCAUGUAAUUCAAGGAUAUGAUCUUACGC”, the “apparent Kd” value stood at 117 nM under setting [3] and 20.1 nM under setting [4].

With “ACCUAUGAGGAGGAUAUACGGUGCGAAAGGACGGUAGAAGGCUUCACAUGAGGAUCACCCAUGUCGAUAAGCGA”, the “apparent Kd” value by setting is: under setting [1], 21.2 nM; under setting [2], 22.5 nM.

As to “AGGUGACAUGAGGAUCACCCAUGUAAGGAUAUACGGUUAGUGGAGAGAGGGAAAAGAGGUAGAAGGUACGGAGC”, the “apparent Kd” value is 266 nM under setting [1] and 142 nM under setting [2].

Consider “AAUUUACAGCUAGGAUAUACAUGAGGAUCACCCAUGUAAUGAUUGGAUCUUAUGAUCGUAUCAGUGUAGAAGGAGCAAAUAAGA”, for which the “apparent Kd” value is 13.4 nM under setting [1] and 28.4 nM under setting [2].

As for “GAGCGAGGGACAGGAUAUGCGGCGAAACUCUCCGCAGAAGGGUCGACAUGAGGAUCACCCAUGUCCUUACGCUCCAAGUAGAGG”, the “apparent Kd” value by setting is: under setting [3], 132 nM; under setting [4], 397 nM.

In the case of “AUUUAAUUUAAUAAGAUCACAUGAGGAUCACCCAUGUAUAUAUAGGAUAUCAGCUCGAAUAGAGCUGAGAAGGAUAUAUACUAU”, the “apparent Kd” value was 326 nM under setting [1] and 323 nM under setting [2].

Turning to “UUUUUAGCAGGAUAUAUCCACGACCACAUGAGGAUCACCCAUGUGGCCGCUUGAGGUUGUAUAGAAGGGCUUUUUU”, the “apparent Kd” value under setting [1] came to 14 nM and the “apparent Kd” value under setting [2] is 14.8 nM.

As for “CCUCUACAUGAGGAUCACCCAUGUGAGGAUAUGUGAGGCGCGCUCGAUGAGCGCACCGAUAGAAGGCAUGUGGU”, the “apparent Kd” value runs as follows: under setting [1], 25.8 nM; under setting [2], 70.5 nM.

As for “GGACGUCACAUCUACAUGAGGAUCACCCAUGUCAAAAGACAUGAGGAUAUGCUACCUAAUUGGUAGCAGAAGGCAUGGACGUCC”, the “apparent Kd” value was 1070 nM under setting [3] and 71.5 nM under setting [4].

Regarding “GGCAGCGGACAAGGAUAUAAGACGCAGACCAAAUUAGAAGGUGUUAUCUGGCAAUGCGAAAGCAGACAUGAGGAUCACCCAUGU”, the “apparent Kd” value came to 66.3 nM under setting [3] and 65.1 nM under setting [4].

For the sequence “GCCAGGAUGUAAGGAUAUGCUGAGGAUAACUCAGCAGAAGGUACAUGAGGAUCACCCAUGUAAUCCAAUAAUAAAUAACCUGGC”, the “apparent Kd” value was determined as 11.8 nM under setting [1] and 23.8 nM under setting [2].

On to “GCAGCUCCUGACAUGAGGAUCACCCAUGUUUAAUUAUUAAAUCAGGAUAUCCUUUCGAAACGAAAGGAGAAGGGAUAAGCUGCU”, for which the “apparent Kd” value runs as follows: under setting [3], 4.81 nM; under setting [4], 4.94 nM.

As for “GGAUAGGACAGAGGAUAUGCGUGCUAGAGAUACUAGCAAAAUUUCCUCACAUGAGGAUCACCCAUGUAGAAGGCUGUCCUAUCG”, the “apparent Kd” value runs as follows: under setting [1], 7.75 nM; under setting [2], 66.2 nM.

As to “GCUCGAUGUGCUGAAAACAUGAGGAUCACCCAUGUAAAUGAUCAGGAUAUUUACGUGCUUUAUGUAGAGAAGGGAUCAUCGAGC”, the “apparent Kd” value was found to be 260 nM under setting [3] and 78.3 nM under setting [4].

Take “AUAAUUUUAUUUUUCUAUUUCAUCAGAAGGCAUUACAUGAGGAUCACCCAUGUUUUGGAUAGUAAUGAGGAUAUGAUAUGGUUA”: the “apparent Kd” value is, setting by setting: under setting [1], 10.2 nM; under setting [2], 18.6 nM.

In the case of “GGUACCAUCACAGGAUAUCGUAUCCUUUGGGUACGAGAAGGGUGAUAACAUGAGGAUCACCCAUGUGGUACCGGGCGUGAGCCC”, the “apparent Kd” value reads like this: under setting [3], 1340 nM; under setting [4], 323 nM.

For the sequence “AAUGAUUGAUGAGGAUAUUGUGGUGAAACACGACGAGAAGGCAUAUGUCACAUGAGGAUCACCCAUGUGAGCUUUGUGGAUAUA”, the “apparent Kd” value came to 25 nM under setting [1] and 28.9 nM under setting [2].

Regarding “AACUCGUCAGGAUAUGCGCGCAGUUGCUGCGCUUCGCCGUUGCAGAAGGGACAUGAGGAUCACCCAUGUAGGUC”, the “apparent Kd” value is, setting by setting: under setting [1], 35.8 nM; under setting [2], 43.5 nM.

Consider “AAAUAAAGGAUUAAGGAUAUAUCACAUGAAACAUGAGGAUCACCCAUGUAAUAAUAUAAAGGGUGAUAGAAGGUAGUUUAUAAAUA”, for which the “apparent Kd” value came out at 415 nM under setting [3] and 440 nM under setting [4].

As for “UUAGAAAUGUUAGGAUAUUAAUAUUUUUUUAGUAUGAUCUACAUGAGGAUCACCCAUGUUAAUAUUAAGAAGGAACAUUUUAUU”, the “apparent Kd” value runs as follows: under setting [1], 88.5 nM; under setting [2], 64 nM.

In the case of “GGUCUUCAAGUCAGGAUAUCGUCUGGUCGGUCUGGCGAGAAGGGACAUGAGGAUCACCCAUGUCGUCUCAUCAG”, the “apparent Kd” value by setting is: under setting [1], 25.5 nM; under setting [2], 40.2 nM.

Turning to “UUUAUGUAAGGAUAUGCGGGCGGGCGCGUUUGUGUUUGUUUGUAGAAGGUACAUGAGGAUCACCCAUGUAGUGG”, the “apparent Kd” value runs as follows: under setting [1], 133 nM; under setting [2], 169 nM.

Turning to “CUCUUGUGAGGAUAUCAGGUGUGCUAGCGUACUGGUACAUCUGAGAAGGCACAUGAGGAUCACCCAUGUUUCAA”, the “apparent Kd” value by setting is: under setting [1], 118 nM; under setting [2], 21.9 nM.

For the sequence “GCGAUGUCAGGAUAUGUGUAAAGAAUAAAACAAAUAACAACACAGAAGGGACAUGAGGAUCACCCAUGUUACGC”, the “apparent Kd” value is, setting by setting: under setting [1], 30.1 nM; under setting [2], 37.2 nM.

On to “AUUGGUGGUGUAGGAUAUAACAGCAGCUGUGGUACCGUGUGUUAAGGACAUGAGGAUCACCCAUGUUAGAAGGACACUGUCCAG”, for which the “apparent Kd” value by setting is: under setting [1], 436 nM; under setting [2], 75.8 nM.

Regarding “CGGCGGAAAGGAUAUGCAGUAAUAUCCAAAUGUGGGCCACGACAUGAGGAUCACCCAUGUAGAAGGUUCAGCCG”, the “apparent Kd” value came out at 14.7 nM under setting [1] and 13.6 nM under setting [2].

On to “CCGAAUGUCACAGGAUAUGGUCCGGGCUCGCGACCAGAAGGGUGAUCUCACAUGAGGAUCACCCAUGUGUAGGCGUUAGGCUAU”, for which the “apparent Kd” value runs as follows: under setting [3], 34.1 nM; under setting [4], 260 nM.

For the sequence “GUGUACAGAGGAUAUAUAUGAGCUAGGAAACUAGCAAACUCACAUGAGGAUCACCCAUGUAGAAGGCUGUACAC”, the “apparent Kd” value is 29.4 nM under setting [1] and 156 nM under setting [2].

On to “ACAGAGGCUGACAUGAGGAUCACCCAUGUUAGAUUGUUAUGUCAGGAUAUUGUCUAGCAACUAGACAAGAAGGGACCCUCUGUG”, for which the “apparent Kd” value under setting [3] was determined as 39.2 nM and the “apparent Kd” value under setting [4] is 9.69 nM.

With “AGUCAGACAGGAUAUACGUGAGUGGAAAAAGUAUGUCCACUACAUGAGGAUCACCCAUGUAGAAGGGUCUGACA”, the “apparent Kd” value runs as follows: under setting [1], 17.7 nM; under setting [2], 14.7 nM.

As to “UUUAUAAAUUAGAAGGCGUGAUAAAAUACAAUAGACAUGAGGAUCACCCAUGUGUACCCAUGUUAUGAGGAUAUAGUCAUAUAU”, the “apparent Kd” value by setting is: under setting [3], 279 nM; under setting [4], 233 nM.

Turning to “CGUAUUAUUCAGAAGGCACUUCUCAUGUUACAUGAGGAUCACCCAUGUUUGUGAGGAUAUGAAUAUAGUUGUUGGUGUAUUAUA”, the “apparent Kd” value was determined as 7.25 nM under setting [1] and 8.59 nM under setting [2].

On to “UUGGACGUCGUAGGAUAUGAAGGAUAUUCCUACAUGAGGAUCACCCAUGUUGACAUGGAAGAAGGACAGAAGGACGAUGUCCAU”, for which the “apparent Kd” value is 11.3 nM under setting [3] and 5.16 nM under setting [4].

Take “AAAGACAGACAUGAGGAUCACCCAUGUUACGAAGAUAAUGGGAGAAGGGCGAUUGCAAAGCAAUCGCAGGAUAUUCGUAUUGUC”: the “apparent Kd” value under setting [3] turned out to be 21.1 nM and the “apparent Kd” value under setting [4] was 8.93 nM.

Turning to “GAGCAGGAAGGAUAUACAUGAGGAUCACCCAUGUACCAUCAAGGCUUUGAUUUUCACGGUAGAAGGUCCCAAUA”, the “apparent Kd” value came to 40.3 nM under setting [1] and 51.4 nM under setting [2].

With “UUCAGCUCGUGAGGAUAUACAUGUGCUGGAAACAGCACUAAUUAAAUCACAUGAGGAUCACCCAUGUAGAAGGCACGAGCUGAG”, the “apparent Kd” value runs as follows: under setting [1], 16.2 nM; under setting [2], 25.8 nM.
